The target of this experiment is Growth factor receptor-bound protein 2 (Homo sapiens, UniProt P62993). Description: Binding affinity to GST-tagged recombinant Grb2 SH2 domain by Biacore assay. The essentials: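 Surface plasmon resonance (Biacore) binding to the Grb2-SH2 domain, reported as Kd. Values are means of two experiments, with standard deviation given.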

Numbered stars: 1 amine (or outer) side, 2 acyl side, 3 side chain; on linkers, the order of the positions; unused ones are H or OH. Bridge positions count the residues as written; N and C are the ends. Square brackets hold non-standard residues; d marks the D form. Peptide text beside a SMILES is read from it. pY = N[C@@H](Cc1ccc(OP(=O)(O)O)cc1)C(=O)O; X1 = O=C(C1(N[*:1])CCCNC1)[*:2]

Chain of Growth factor receptor-bound protein 2 (P62993 whole entry, the tested form may be a part): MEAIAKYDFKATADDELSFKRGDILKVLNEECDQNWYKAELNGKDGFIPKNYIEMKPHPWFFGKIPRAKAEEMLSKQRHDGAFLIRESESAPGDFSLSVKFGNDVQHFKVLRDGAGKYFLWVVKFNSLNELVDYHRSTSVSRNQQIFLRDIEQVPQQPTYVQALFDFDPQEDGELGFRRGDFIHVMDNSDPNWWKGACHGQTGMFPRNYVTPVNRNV

One may read the Kd as the constant that tells how readily two partners part at equilibrium. In the case of `NC(=O)C[C@H]1NC(=O)C2(CCCCC2)NC(=O)[C@@H](Cc2ccc(OP(=O)(O)O)cc2)NC(=O)C[S@@+]([O-])C[C@H](C(N)=O)NC(=O)[C@@H](Cc2ccc3ccccc3c2)NC1=O` (single isomer, unassigned), the Kd is 4800 nM. For `CC(C)[C@@H]1NC(=O)[C@H](CC(N)=O)NC(=O)C2(CCCNC2)NC(=O)[C@H](Cc2ccc(OP(=O)(O)O)cc2)NC(=O)CSC[C@@H](C(N)=O)NC1=O` (some centres not stated) ({CH2CO}-[pY][X1]NVC-NH2; thioether N-5), the Kd is 359 nM.

For the origin of these results see ChEMBL document CHEMBL1151863, “Discovery of thioether-bridged cyclic pentapeptides binding to Grb2-SH2 domain with high affinity” (Bioorg Med Chem Lett, 2009).
